Laboratory results reported in ChEMBL document CHEMBL3244071, “3-Phenyl-5-[2,2,2-trifluoro-1-hydroxy-1-(trifluoromethyl)ethyl]indole-2-carbonitrile, a potent inhibitor of prostaglandin synthetase and of platelet aggregation” (J Med Chem, 1979).

Columns and labels:
[1] = biological target: prostaglandin G/H synthase 1 (Bos taurus) (UniProt O62664); assay: Inhibition of prostaglandin synthetase (bovine) using arachidonic acid as substrate preincubated for 10 mins followed by substrate addition
Rattus norvegicus [2] = assay: Toxicity in po dosed rat assessed as gastric ulcer incidence after 4 hrs; assay type: organism-based, Stomach; conditions: in vivo
In short: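 Male rats fasted 18 h with water ad libitum. Dosed orally 4 h before autopsy. Stomachs opened along the lesser curvature, everted, rinsed in saline and examined for focal petechiae.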

[3] = Toxicity in po dosed mouse; assay type: organism-based; conditions: in vivo
In short: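 Acute oral (single-dose) administration to mice; the endpoint was the LD50 in mg/kg.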

Rattus norvegicus [4] = assay: Inhibition of PGF2-alpha formation in ip dosed rat serum after 1 hr by radioimmunoassay; assay type: functional
In short: (§1)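 Male rats, about 200 g, five per group, dosed at various levels ip or orally by intubation. Killed 1 h later and serum prepared. Serum extracted with ethyl acetate, extract evaporated under nitrogen, then assayed by radioimmunoassay using rabbit antibodies raised to PGF2α.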

Platelet [5] = assay: Inhibition of collagen-induced platelet aggregation in human platelet-rich plasma after 5 mins; assay type: functional
In short: (§2)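 Human PRP from centrifugation (180g, 15 min, room temperature); PPP from spinning PRP at 1000g for 2 min. 1 mL PRP stirred at 1000 rpm at 37 °C in a densitometer. Compounds added in physiological saline at various concentrations and incubated 5 min. Aggregation then triggered with ADP, epinephrine hydrochloride or human mammary-gland collagen. IC50 extrapolated from % inhibition vs log concentration.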

Mus musculus = assay: Inhibition of arachidonic acid-induced diarrhea in po dosed mouse treated for 1 hr prior to arachidonic acid-challenge measured after 30 mins; assay type: functional
In short: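 Male mice, 18-20 g, given compound orally 1 h before arachidonic acid 4 mg/kg ip. Diarrhea scored 0-4 on paper towels by pellet softness and wet ring.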

Rattus norvegicus [6] = species on record: Rattus norvegicus; assay: Toxicity in rat assessed as systemic antiinflammatory activity; assay type: organism-based; conditions: in vivo
Rattus norvegicus [7] = assay: Inhibition of PGF2-alpha formation in po dosed rat serum after 1 hr by radioimmunoassay; assay type: functional
In short: as §1

Rattus norvegicus [8] = species on record: Rattus norvegicus; assay: Toxicity in rat assessed as systemic analgesic activity; assay type: organism-based; conditions: in vivo
[9] = Toxicity in po dosed mouse treated for 14 days; assay type: organism-based; conditions: in vivo
Platelet [10] = assay: Inhibition of epinephrine hydrochloride-induced platelet aggregation in human platelet-rich plasma after 5 mins; assay type: functional
In short: as §2

[11] = biological target: prostaglandin G/H synthase 1 (Bos taurus) (UniProt O62664); assay: Ratio of indomethacin IC50 to compound IC50 for prostaglandin synthetase (bovine)
Platelet [12] = assay: Inhibition of ADP-induced platelet aggregation in human platelet-rich plasma after 5 mins; assay type: functional
In short: as §2

[13] = Homo sapiens, Platelet, Plasma, 5 min, read-out: IC50

Structure (SMILES): NC(=O)c1[nH]c2ccc(C(O)(C(F)(F)F)C(F)(F)F)cc2c1-c1ccccc1
- IC50 [1]: 7 µM

Structure (SMILES): N#Cc1[nH]c2ccc(C(O)(C(F)(F)F)C(F)(F)F)cc2c1-c1ccccc1
- ED50 (Rattus norvegicus [2]): > 250 mg/kg
- IC50 [1]: 0.5 µM
- LD50 [3]: > 1000 mg/kg
- ED50 (Rattus norvegicus [4]): 15 mg/kg
- IC50 (Platelet [5]): 4.2 µM
- ED50 (Mus musculus): 5 mg/kg
- Activity (Rattus norvegicus [6]): Non-toxic
- ED50 (Rattus norvegicus [7]): 28 mg/kg
- Activity (Rattus norvegicus [8]): Non-toxic
- LD50 at 336 h [9]: > 1000 mg/kg
- IC50 (Platelet [10]; [13]): 34 µM
- Ratio IC50 [11]: 2
- IC50 (Platelet [12]): 7.3 µM

Structure (SMILES): CC(=O)Oc1ccccc1C(=O)O [ASPIRIN]
- ED50 (Rattus norvegicus [2]): 49 mg/kg
- ED50 (Rattus norvegicus [4]): 10 mg/kg
- IC50 (Platelet [5]): 31 µM
- ED50 (Mus musculus): 1.3 mg/kg
- ED50 (Rattus norvegicus [7]): 6.7 mg/kg
- IC50 (Platelet [10]; platelet): 18 µM
- IC50 (Platelet [12]): 25 µM

Structure (SMILES): COc1ccc2c(c1)c(CC(=O)O)c(C)n2C(=O)c1ccc(Cl)cc1 [INDOMETHACIN]
- ED50 (Rattus norvegicus [2]): 3 mg/kg
- ED50 (Rattus norvegicus [4]): < 1 mg/kg
- IC50 (Platelet [5]): 2.8 µM
- ED50 (Mus musculus): 0.8 mg/kg
- ED50 (Rattus norvegicus [7]): < 1 mg/kg
- IC50 (Platelet [10]; [13]): 3.2 µM
- IC50 (Platelet [12]): 0.1 µM
